Compounds with a hit are over-represented: about 9.3% of the library has one in this group of screens.
PostGolgi ctrl: yeast control strain growth, post-Golgi counter-screen; efflux-deficient yeast background strain, growth absorbance A615, 16 h; inhibition, % at 10 µM; 98,000 tested, 5% active; AID 738
D1 allo mod: D1 dopamine receptor (human) allosteric modulation. B-score at 10 µM. HEK293 D1, CRE-luciferase, dopamine EC30 potentiation; actives deviate in either direction. 58,000 tested, 5.9% active. P21728;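 active means luminescence count or its row- and column-corrected plate score outside the 99.7% band of the plate's sample wells, on either side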
Target sequence (P21728 whole entry, looked up): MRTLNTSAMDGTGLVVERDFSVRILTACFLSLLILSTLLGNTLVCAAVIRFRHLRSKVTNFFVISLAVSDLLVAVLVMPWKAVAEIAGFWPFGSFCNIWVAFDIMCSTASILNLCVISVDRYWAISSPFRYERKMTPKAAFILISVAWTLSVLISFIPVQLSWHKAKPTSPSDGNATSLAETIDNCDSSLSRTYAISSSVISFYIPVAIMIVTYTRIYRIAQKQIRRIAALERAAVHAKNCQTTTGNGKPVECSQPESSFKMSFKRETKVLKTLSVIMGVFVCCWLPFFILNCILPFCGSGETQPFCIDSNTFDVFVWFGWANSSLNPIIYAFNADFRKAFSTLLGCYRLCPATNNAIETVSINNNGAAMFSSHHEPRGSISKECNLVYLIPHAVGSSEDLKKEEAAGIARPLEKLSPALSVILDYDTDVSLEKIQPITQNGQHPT
E coli WT exp: blocks growth of wild type E. coli BW25113. OD600 absorbance. growth inhibition, % at 100 µM. 98,000 tested, 0.15% active. AID 710;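 active means growth inhibition above about 50% at one test dose, limit read from the data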;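 further: growth measured after 20 h incubation at 37 °C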
PostGolgi yeast: growth inhibition of a yeast mutant, post-Golgi transport screen | 98,000 tested, 0.9% active | post-Golgi transport phenotypic cell assay | inhibition, % at 10 µM;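 further: yeast cells grown in 1536-well plates; yeast grown about 18 h at 30C before absorbance read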
DAT uptake mod: changed human dopamine transporter uptake under cocaine IC80; B-score at 10 µM; 110,000 tested, 1.3% active; LLC-PK1 hDAT cells, [14C]-dopamine uptake with cocaine IC80; actives deviate in either direction; Q01959;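 active means Z score or B-score, a plate-position-corrected score, falls beyond the plate's 99.7% confidence bounds, in either direction; inactive means both scores lie inside the 99.7% bounds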;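 further: scored against the spread of the other compound wells on the same plate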
Ecoli tolC: E. coli tolC mutant growth inhibition | E. coli BW25113 tolC mutant growth, OD615 | growth inhibition, % at 10 µM (by protocol) | 65,000 tested, 2.2% active | AID 573;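 active means growth inhibition at or above a cutoff equal to the mean over every tested compound plus 3 SD, cut at about 60% in these data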;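 further: growth measured after 20 h incubation at 37 °C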
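System: E. coli ΔtolC::kan strain BW25113; Buffer or medium: LB broth supplemented with 50 µg/mL kanamycin; Compound: 10 µM final, single dose; Incubation: bacterial growth with compound for 20 h at 37 °C; Signal: A615 absorbance measurement; Evaluation: growth inhibition in percent.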
Numbers without * were called inactive. Unless noted, no stated cut-off is given here; in the data, active means inhibition above about 30%; inactive means the rest.

Screening CCOc1ccc(C2C(C#N)=C(N)Oc3cc(C)n(CCN(C)C)c(=O)c32)cc1OCC (configuration not stated) returned PostGolgi ctrl -4.3, D1 allo mod 0.0321, E coli WT exp -9.0, PostGolgi yeast 3.4, DAT uptake mod -0.201 and Ecoli tolC -19.2.
`Cc1oc(-c2ccc3c(c2)OCCO3)cc1C(=O)NC(CCC(=O)O)C(=O)O` (configuration not stated) gave PostGolgi ctrl 4.1, D1 allo mod -0.952, E coli WT exp -9.0, PostGolgi yeast 1.1, DAT uptake mod -0.338 and Ecoli tolC -10.2.
`CC(C)(C)C(=O)/C=c1\[nH]c(=O)/c(=C\c2ccc(C#N)cc2)s1` gave PostGolgi ctrl 12.0, D1 allo mod 0.0158, E coli WT exp -4.0, PostGolgi yeast -2.0, DAT uptake mod -0.0484 and Ecoli tolC 18.5.
For CC(=O)CSc1nnc(-c2ccncc2)n1C the results were PostGolgi ctrl -1.6, E coli WT exp -8.0, PostGolgi yeast 4.5 and DAT uptake mod 0.412.
For N/N=c1\sc2ccccc2n1-c1ccccc1 the results were PostGolgi ctrl 30.1*, E coli WT exp 0.0, PostGolgi yeast -23.5 and DAT uptake mod 0.0443.
For O=C(Nc1ncc(Br)s1)C(Cc1ccccc1)n1cccc1 (configuration not stated) the results were PostGolgi ctrl 89.1*, D1 allo mod -0.245, E coli WT exp 12.0, PostGolgi yeast 86.8*, DAT uptake mod -0.0492 and Ecoli tolC 96.5*.
`COc1ccc(-c2nc(-c3ccc(Br)o3)no2)cc1OC` gave PostGolgi ctrl 12.6, D1 allo mod 1.39, E coli WT exp -5.0, PostGolgi yeast -1.5, DAT uptake mod 0.393 and Ecoli tolC 8.7.
For Oc1ccccc1-c1nc(NCC2CCCO2)c2ccccc2n1 (configuration not stated) the results were PostGolgi ctrl 55.9*, D1 allo mod 1.4, E coli WT exp -5.0, PostGolgi yeast -2.8, DAT uptake mod 0.0887 and Ecoli tolC 66.0*.
For CCN(Cc1cc2cccc(C)c2[nH]c1=O)C(=O)c1ccccc1OC the results were DAT uptake mod -0.0894 and Ecoli tolC -10.7.
Clc1cccc(-c2cc3nc4c(c(N5CCOCC5)n3n2)CCCC4)c1 was read as PostGolgi ctrl 88.1*, D1 allo mod 0.536, E coli WT exp -4.0, PostGolgi yeast -1.2, DAT uptake mod 0.653 and Ecoli tolC 25.2.
For O=C(Nc1ncccc1O)c1cccc(S(=O)(=O)N2CCc3ccccc32)c1 the results were PostGolgi ctrl 33.8*, D1 allo mod 0.0523, E coli WT exp -4.0, PostGolgi yeast -5.2, DAT uptake mod 0.978 and Ecoli tolC 15.7.
`c1ccc2oc(SCc3nc4ccccc4s3)nc2c1` gave PostGolgi ctrl -2.5, D1 allo mod 0.00638, E coli WT exp -4.0, PostGolgi yeast 14.9, DAT uptake mod 1.04 and Ecoli tolC 61.5*.
Screening CCOC(=O)c1c(NC(=O)C2c3ccccc3Oc3ccccc32)sc(C(=O)N(CC)CC)c1C returned PostGolgi ctrl 4.3, E coli WT exp -20.0, PostGolgi yeast 0.5 and DAT uptake mod -0.0326.
CCC(C)c1ccc(OCCn2cc(/C=N/NC(=O)CSc3nnc(C)s3)c3ccccc32)cc1 (configuration not stated) was read as PostGolgi ctrl 4.3, E coli WT exp -23.0, PostGolgi yeast -7.7 and DAT uptake mod -0.71.
`CN1CCN(c2ccccc2NC(=O)c2cccc(OCc3ccccc3)c2)CC1` gave PostGolgi ctrl 6.8, D1 allo mod -1.95, E coli WT exp -7.0, PostGolgi yeast -0.2, DAT uptake mod 1.05 and Ecoli tolC 16.1.
CCOC(=O)c1oc2ccccc2c1NC(=O)c1ccc(Cl)s1 was read as PostGolgi ctrl -0.3, E coli WT exp -5.0, PostGolgi yeast 1.3 and DAT uptake mod -2.43*.
For COCCCNC(=O)c1ccccc1Oc1ccccc1 the results were PostGolgi ctrl 0.5, D1 allo mod 0.262, E coli WT exp -1.0, PostGolgi yeast 13.8, DAT uptake mod 0.221 and Ecoli tolC -15.1.
For Cc1ccc(N(Cc2ccc([N+](=O)[O-])cc2)C(=O)c2ccco2)cc1 the results were PostGolgi ctrl 34.6*, E coli WT exp -12.0, PostGolgi yeast 11.9 and DAT uptake mod -0.584.
Screening Cc1ccccc1OCC(=O)NCC1CCCO1 (configuration not stated) returned PostGolgi ctrl -10.8, D1 allo mod -0.167, E coli WT exp 1.0, PostGolgi yeast 6.6, DAT uptake mod -0.665 and Ecoli tolC -6.7.
Screening CC(C)CC(c1nnnn1C1CCCCC1)N1CCN(c2ncccn2)CC1 (configuration not stated) returned PostGolgi ctrl 83.5*, D1 allo mod 0.519, E coli WT exp 7.0, PostGolgi yeast 53.0*, DAT uptake mod 0.893 and Ecoli tolC -1.5.
Screening COc1ccc(-c2csc(NCCc3nc4cc(C(=O)NCCCO)ccc4n3Cc3ccc(C)cc3)n2)cc1 returned DAT uptake mod 2.39.
For COc1ccc(Cl)c(NCCC(=O)O)c1 the results were PostGolgi ctrl -5.8, D1 allo mod 0.558, E coli WT exp -7.0, PostGolgi yeast 0.0, DAT uptake mod -0.254 and Ecoli tolC -2.2.
`Cc1nc(N2CCN(C)CC2)[nH]c(=O)c1Cc1cccc2ccccc12` gave PostGolgi ctrl 1.1, D1 allo mod -2.86, E coli WT exp 9.0, PostGolgi yeast -2.0, DAT uptake mod 2.48* and Ecoli tolC -3.1.
Cc1nn2c(-n3ccnc3)c3c(nc2c1-c1ccccc1)CCC3 was read as PostGolgi ctrl 81.3*, D1 allo mod 2.37, E coli WT exp 1.0, PostGolgi yeast 74.2*, DAT uptake mod 0.828 and Ecoli tolC -9.6.
`COCc1cc(=O)[nH]c(/N=C(\N)Nc2ccccc2C)n1` gave PostGolgi ctrl -2.6, E coli WT exp -1.0, PostGolgi yeast 2.3 and DAT uptake mod -0.663.
Screening O=C(Nc1ccccc1Sc1ccccc1)C1CCCO1 (configuration not stated) returned PostGolgi ctrl 38.2*, D1 allo mod 3.61, E coli WT exp 0.0, PostGolgi yeast -3.0, DAT uptake mod -0.129 and Ecoli tolC 10.2.
`CC(=O)Nc1cccc(-c2nnc(SCC(=O)n3c4c(c5ccccc53)CCCC4)n2C)c1` gave PostGolgi ctrl 3.2, E coli WT exp -10.0, PostGolgi yeast -6.6 and DAT uptake mod 1.23.
Cc1ccc(CSc2nnc(-c3ccco3)o2)cc1 was read as PostGolgi ctrl -1.7, E coli WT exp 15.0, PostGolgi yeast 4.2 and DAT uptake mod 0.633.
`CCOCCN1CCN(c2c(C)c(C)nc3cc(-c4cc(OC)cc(OC)c4)nn23)CC1` gave PostGolgi ctrl 28.2, E coli WT exp -6.0, PostGolgi yeast -3.2, DAT uptake mod 2.52* and Ecoli tolC 1.9.
Screening O=C(Nc1cccc2cccnc12)c1cccc2ccccc12 returned PostGolgi ctrl 36.5*, E coli WT exp -9.0, PostGolgi yeast -3.8 and DAT uptake mod -0.708.
For O=c1cc(-c2ccccc2)nc(N2CCN(Cc3ccccc3)CC2)[nH]1 the results were PostGolgi ctrl 38.9*, D1 allo mod 2.03, E coli WT exp 10.0, PostGolgi yeast 12.9, DAT uptake mod -0.0123 and Ecoli tolC 19.8.
Screening O=C(Nc1ccc(Cl)c(C(F)(F)F)c1)[C@@H]1CC=C[C@@H]2CCN(C3CC3)C(=O)[C@@H]21 returned DAT uptake mod -0.734.

Screens deposited in PubChem BioAssay by several laboratories.
